ChEMBL document CHEMBL4732146, “Nitric oxide-donating and reactive oxygen species-responsive prochelators based on 8-hydroxyquinoline as anticancer agents” (Eur J Med Chem, 2021)
Activity calls are given as the source filed them. No cut-off for these calls is given here.

What was measured:
SW1990 [1] = experiment: Cytotoxicity against human SW1990 cells assessed as reduction in cell viability measured after 48 hrs in presence of CuCl2 by MTT assay; format: functional, cell-based; conditions: SW1990, 48 h
Outline: (§1)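 Cells seeded 6 × 10⁴ per well, cultured 24 h at 37 °C under 5% CO₂, then exposed to compound for 48 h, with or without 50 µM CuCl₂ or FeCl₃ co-incubation. MTT added for 4 h at 37 °C, formazan dissolved in DMSO, A490 read. IC50 reported as mean (SD), n = 3.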

[2] = Stability of compound in pH 5 PBS buffer measured after 5 to 24 hrs by RP-HPLC analysis; format: physicochemical; conditions: time 5-24 hrs
Outline: (§2)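 Compound (1 µM) stirred at 37 °C either in PBS (pH 5.0, 7.4 or 10.0) containing 5% DMSO or in DMEM with 10% FBS. Aliquots were analysed by RP-HPLC (0.1% TFA water/methanol gradient, 256 nm) for remaining intact compound, up to 24 h.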

PANC-1 [3] = experiment: Cytotoxicity against human PANC-1 cells assessed as reduction in cell viability measured after 48 hrs in presence of CuCl2 by MTT assay; format: functional, cell-based; conditions: PANC-1, 48 h; outline: as §1
[4] = Cytotoxicity against human H6C7 cells assessed as reduction in cell viability measured after 48 hrs by MTT assay; format: cell-based; conditions: H6C7, 48 h; outline: as §1
PANC-1 [5] = experiment: Cytotoxicity against human PANC-1 cells assessed as reduction in cell viability measured after 48 hrs in presence of FeCl3 by MTT assay; format: functional, cell-based; conditions: PANC-1, 48 h; outline: as §1
PANC-1 [6] = experiment: Cytotoxicity against human PANC-1 cells assessed as reduction in cell viability measured after 48 hrs by MTT assay; format: functional, cell-based; conditions: PANC-1, 48 h; outline: as §1
[7] = Cytotoxicity against human RWPE2 cells assessed as reduction in cell viability measured after 48 hrs by MTT assay; format: cell-based; conditions: RWPE2, 48 h; outline: as §1
SW1990 [8] = experiment: Cytotoxicity against human SW1990 cells assessed as reduction in cell viability measured after 48 hrs in presence of FeCl3 by MTT assay; format: functional, cell-based; conditions: SW1990, 48 h; outline: as §1
[9] = Stability of compound in DMEM with 10% fetal bovine serum measured after 5 to 24 hrs by RP-HPLC analysis; format: cell-free; conditions: time 5-24 hrs; outline: as §2
[10] = Stability of compound in pH 7.4 PBS buffer measured after 5 to 24 hrs by RP-HPLC analysis; format: physicochemical; conditions: time 5-24 hrs; outline: as §2
SW1990 [11] = experiment: Cytotoxicity against human SW1990 cells assessed as reduction in cell viability measured after 48 hrs by MTT assay; format: functional, cell-based; conditions: SW1990, 48 h; outline: as §1
[12] = Stability of compound in pH 10 PBS buffer measured after 5 to 24 hrs by RP-HPLC analysis; format: physicochemical; conditions: time 5-24 hrs; outline: as §2
MCF7 = experiment: Cytotoxicity against human MCF7 cells assessed as reduction in cell viability at 10 to 20 uM measured after 48 hrs by MTT assay; format: functional, cell-based; conditions: dose 10-20 µM
Outline: (§3)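 MTT assay with 48 h compound exposure at 10 or 20 µM. Cells seeded 6 × 10⁴ per well and grown 24 h beforehand. MTT 4 h, DMSO solubilisation, A490 read. Percent cell death given as mean ± SD, n = 3.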

PANC-1 [13] = experiment: Cytotoxicity against human PANC-1 cells assessed as reduction in cell viability at 20 uM measured after 48 hrs by MTT assay relative to control; format: functional; outline: as §3
[14] = Metal chelating activity assessed as compound-Fe3+ complex formation measured after 40 mins by calcein dye based fluorescence assay; conditions: dose 10-50 µM
Outline: (§4)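 Calcein (10 µM) in 50 mM HEPES was quenched by 10 µM CuCl₂ (or FeCl₃ for the Fe³⁺ arm). Chelator was added from DMSO stock to a final 10 or 50 µM and incubated 40 min at room temperature. Recovery rate was calculated from fluorescence (λex 485 / λem 520 nm); n = 3.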

HepG2 = experiment: Cytotoxicity against human HepG2 cells assessed as reduction in cell viability at 10 to 20 uM measured after 48 hrs by MTT assay; format: functional, cell-based; conditions: dose 10-20 µM; outline: as §3
PANC-1 [15] = experiment: Cytotoxicity against human PANC-1 cells assessed as reduction in cell viability at 10 uM measured after 48 hrs by MTT assay; format: functional, cell-based; outline: as §3
[16] = Metal chelating activity assessed as compound-Cu2+ complex formation measured after 40 mins by calcein dye based fluorescence assay; conditions: dose 10-50 µM; outline: as §4
A549 = experiment: Cytotoxicity against human A549 cells assessed as reduction in cell viability at 10 to 20 uM measured after 48 hrs by MTT assay; format: functional, cell-based; conditions: dose 10-20 µM
HeLa = experiment: Cytotoxicity against human HeLa cells assessed as reduction in cell viability at 10 to 20 uM measured after 48 hrs by MTT assay; format: functional, cell-based; conditions: dose 10-20 µM

| Compound | Stabilty [2] | Stabilty [10] | Stabilty [12] | Activity [14] | Activity [16] | IC50 (SW1990 [1]) | IC50 (PANC-1 [3]) | IC50 [4] | IC50 (PANC-1 [5]) | IC50 (PANC-1 [6]) | IC50 [7] | IC50 (SW1990 [8]) | Stability [9] | IC50 (SW1990 [11]) | Activity (MCF7) | Activity (PANC-1 [13]) | Activity (HepG2) | Activity (PANC-1 [15]) | Activity (A549) | Activity (HeLa) |
| --- | --- | --- | --- | --- | --- | --- | --- | --- | --- | --- | --- | --- | --- | --- | --- | --- | --- | --- | --- | --- |
| CC1(C)OB(c2ccc(COc3cccc4ccc(C(=O)N5CCC(Oc6no[n+]([O-])c6S(=O)(=O)c6ccccc6)CC5)nc34)cc2)OC1(C)C | Stable | Stable | Stable |  |  | 2.88 µM | 3.47 µM | 34.2 µM | 38.2 µM | 13.2 µM | 28.6 µM | 34.2 µM | Stable | 12.1 µM |  |  |  |  |  |  |
| O=C(c1ccc2cccc(O)c2n1)N1CCN(CCOc2no[n+]([O-])c2S(=O)(=O)c2ccccc2)CC1 |  |  |  | Dose-dependent effect | Dose-dependent effect |  |  |  |  |  |  |  |  |  | Active | Active | Active | Active | Active | Active |
| CC1(C)OB(c2ccc(COc3cccc4ccc(C(=O)NCCCOc5no[n+]([O-])c5S(=O)(=O)c5ccccc5)nc34)cc2)OC1(C)C | Stable | Stable | Stable |  |  | 3.2 µM | 4.89 µM | 40.4 µM | 25.3 µM | 17.1 µM | 39.8 µM | 20.8 µM | Stable | 15.7 µM |  |  |  |  |  |  |

More lines, main results first:

| Stabilty [2] | Stabilty [10] | Stabilty [12] | Activity [14] | Activity [16] | Compound | IC50 (SW1990 [1]) | IC50 (PANC-1 [3]) | IC50 [4] | IC50 (PANC-1 [5]) | IC50 (PANC-1 [6]) | IC50 [7] | IC50 (SW1990 [8]) | Stability [9] | IC50 (SW1990 [11]) | Activity (MCF7) | Activity (PANC-1 [13]) | Activity (HepG2) | Activity (PANC-1 [15]) | Activity (A549) | Activity (HeLa) |
| --- | --- | --- | --- | --- | --- | --- | --- | --- | --- | --- | --- | --- | --- | --- | --- | --- | --- | --- | --- | --- |
|  |  |  | Dose-dependent effect | Dose-dependent effect | O=C(/C=C/c1ccc2cccc(O)c2n1)NCCOc1no[n+]([O-])c1S(=O)(=O)c1ccccc1 |  |  |  |  |  |  |  |  |  | Active | Active | Active | Active | Active | Active |
|  |  |  | Dose-dependent effect | Dose-dependent effect | O=C(/C=C\c1ccc2cccc(O)c2n1)N1CCC(Oc2no[n+]([O-])c2S(=O)(=O)c2ccccc2)CC1 |  |  |  |  |  |  |  |  |  | Active | Active | Active | Active | Active | Active |
|  |  |  | Dose-dependent effect | Dose-dependent effect | O=C(/C=C/c1ccc2cccc(O)c2n1)NCCCOc1no[n+]([O-])c1S(=O)(=O)c1ccccc1 |  |  |  |  |  |  |  |  |  | Active | Active | Active | Active | Active | Active |
